Data reported in ChEMBL document CHEMBL1914326, “Synthesis and anticonvulsant properties of new acetamide derivatives of phthalimide, and its saturated cyclohexane and norbornene analogs” (Eur J Med Chem, 2011).
Active and inactive are the calls of the source. The calls are words filed in the database; no cut-off is given here.

Columns and labels:
[1] = test system: Mus musculus; test: Neurotoxicity in CF1 albino mouse assessed as motor impairment at 300 mg/kg, ip after 0.5 hrs by rotarod test; format: toxicity, organism-based; set-up: dose 300 mg/kg, route intraperitoneal; conditions: in vivo
In short: (§1)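 Acute neurotoxicity was scored on the minimal motor impairment rotorod test in male CF-1 mice. Animals in groups of eight were dosed i.p. at 30, 100 or 300 mg/kg in 0.5% methylcellulose/water and examined at 0.5 and 4 h. Untreated controls keep their balance on the rod for a prolonged time. The minimum dose causing impairment was recorded.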

[2] = test system: Mus musculus; test: Neurotoxicity in CF1 albino mouse assessed as motor impairment at 300 mg/kg, ip after 4 hrs by rotarod test; format: toxicity, organism-based; set-up: dose 300 mg/kg, route intraperitoneal; conditions: in vivo; in short: as §1
[3] = test system: Mus musculus; test: Anticonvulsant activity in CF1 albino mouse assessed as protection against maximal electroshock at 300 mg/kg, ip after 0.5 hrs; format: functional, organism-based; set-up: dose 300 mg/kg
In short: (§2)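 Male albino CF-1 mice in groups of eight received i.p. doses of 30, 100 and 300 mg/kg, suspended in 0.5% methylcellulose/water. Maximal electroshock seizures were tested at 0.5 and 4 h, with one additional 0.25 h reading at 100 mg/kg. The minimum dose giving protection was recorded. A dash means no activity at 300 mg/kg.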

[4] = test system: Mus musculus; test: Anticonvulsant activity in CF1 albino mouse assessed as protection against subcutaneous pentylenetetrazole-induced seizures at 300 mg/kg, ip after 0.5 hrs; format: functional, organism-based; set-up: dose 300 mg/kg
In short: (§3)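 Male CF-1 mice in groups of eight were dosed i.p. at 30, 100 or 300 mg/kg in 0.5% methylcellulose/water. At 0.5 and 4 h, pentylenetetrazole 85 mg/kg (CD97 dose) was given s.c. This dose produces clonic seizures lasting at least 5 s. The minimum protective dose was recorded, with a top dose of 300 mg/kg.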

[5] = test system: Mus musculus; test: Anticonvulsant activity in CF1 albino mouse assessed as protection against subcutaneous pentylenetetrazole-induced seizures at 300 mg/kg, ip after 4 hrs; format: functional, organism-based; set-up: dose 300 mg/kg; in short: as §3
[6] = test system: Mus musculus; test: Anticonvulsant activity in CF1 albino mouse assessed as protection against maximal electroshock at 300 mg/kg, ip after 4 hrs; format: functional, organism-based; set-up: dose 300 mg/kg; in short: as §2
[7] = test system: Mus musculus; test: Anticonvulsant activity in ip dosed CF1 albino mouse assessed as protection against maximal electroshock after 0.5 hrs; format: functional; conditions: read-out: MED; in short: as §2
[8] = test system: Mus musculus; test: Anticonvulsant activity in ip dosed CF1 albino mouse assessed as protection against maximal electroshock after 4 hrs; format: functional; conditions: read-out: MED; in short: as §2
[9] = test system: Rattus norvegicus; test: Anticonvulsant activity in po dosed rat assessed as protection against maximal electroshock; format: functional
[10] = test system: Mus musculus; test: Neurotoxicity in ip dosed CF1 albino mouse assessed as minimum dose required to cause motor impairment after 0.5 hrs by rotarod test; format: toxicity, organism-based; conditions: in vivo; in short: as §1
[11] = test system: Mus musculus; test: Anticonvulsant activity in ip dosed CF1 albino mouse assessed as protection against subcutaneous pentylenetetrazole-induced after 4 hrs; format: functional; conditions: read-out: MED; in short: as §3
[12] = test system: Mus musculus; test: Neurotoxicity in ip dosed CF1 albino mouse assessed as minimum dose required to cause motor impairment after 4 hrs by rotarod test; format: toxicity, organism-based; conditions: in vivo; in short: as §1
[13] = test system: Mus musculus; test: Anticonvulsant activity in ip dosed CF1 albino mouse assessed as protection against subcutaneous pentylenetetrazole-induced after 0.5 hrs; format: functional; conditions: read-out: MED; in short: as §3
[14] = test system: Mus musculus; test: Neurotoxicity in CF1 albino mouse assessed as unable to grasp rotarod at 300 mg/kg, ip after 4 hrs by rotarod test; format: toxicity, organism-based; set-up: dose 300 mg/kg, route intraperitoneal; conditions: in vivo; in short: as §1
[15] = test system: Rattus norvegicus; test: Neurotoxicity in Sprague-Dawley albino rat assessed as motor impairment at 30 mg/kg, po by rotarod test; format: toxicity, organism-based; set-up: dose 30 mg/kg, route oral; conditions: in vivo
In short: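 Male Sprague-Dawley rats in groups of four were given 30 mg/kg orally in 0.5% methylcellulose/water. Motor impairment was then assessed on the standardized minimal motor impairment rotorod test.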

[16] = test system: Rattus norvegicus; test: Anticonvulsant activity in Sprague-Dawley albino rat assessed as protection against maximal electroshock at 30 mg/kg, po after 4 hrs; format: functional
In short: (§4)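 Male Sprague-Dawley rats in groups of four received 30 mg/kg p.o. as a suspension in 0.5% methylcellulose/water. Maximal electroshock seizure protection was scored at 0.25, 0.5, 1, 2 and 4 h and reported as rats protected/rats tested.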

[17] = test system: Rattus norvegicus; test: Anticonvulsant activity in Sprague-Dawley albino rat assessed as protection against maximal electroshock at 30 mg/kg, po after 2 hrs; format: functional; in short: as §4
[18] = test system: Rattus norvegicus; test: Anticonvulsant activity in Sprague-Dawley albino rat assessed as protection against maximal electroshock at 30 mg/kg, po after 0.5 hrs; format: functional; in short: as §4
[19] = test system: Rattus norvegicus; test: Anticonvulsant activity in Sprague-Dawley albino rat assessed as protection against maximal electroshock at 30 mg/kg, po after 1 hr; format: functional; in short: as §4
[20] = test system: Rattus norvegicus; test: Anticonvulsant activity in Sprague-Dawley albino rat assessed as protection against maximal electroshock at 30 mg/kg, po after 0.25 hrs; format: functional; in short: as §4

| Compound | Activity [1] | Activity [2] | Activity [3] | Activity [4] | Activity [5] | Activity [6] | minimal effective dose [7] | also measured |
| --- | --- | --- | --- | --- | --- | --- | --- | --- |
| O=C(CN1C(=O)C2C3C=CC(C3)C2C1=O)N1CCN(c2ccccc2)CC1 (stereo not given) | Non-toxic | Non-toxic | inactive | inactive | inactive | inactive | – | – |
| O=C(CN1C(=O)c2ccccc2C1=O)N1CCN(c2ccccc2)CC1 | Non-toxic | Non-toxic | – | inactive | inactive | inactive | 100 mg/kg | – |
| O=C(CN1C(=O)C2CCCCC2C1=O)N1CCN(c2ccc(Cl)cc2)CC1 (stereo not given) | Non-toxic | Non-toxic | inactive | inactive | inactive | – | – | minimal effective dose [8]: 300 mg/kg |
| O=C(CN1C(=O)C2CCCCC2C1=O)N1CCN(CCO)CC1 (stereo not given) | Non-toxic | Non-toxic | inactive | inactive | inactive | inactive | – | – |
| O=C(CN1C(=O)c2ccccc2C1=O)N1CCN(c2cccc(Cl)c2Cl)CC1 | Non-toxic | Non-toxic | inactive | inactive | inactive | – | – | minimal effective dose [8]: 100 mg/kg |
| O=C(CN1C(=O)C2CCCCC2C1=O)N1CCN(c2cccc(Cl)c2)CC1 (stereo not given) | Non-toxic | Non-toxic | inactive | inactive | inactive | inactive | – | – |
| Nc1ccc(N2C(=O)c3ccccc3C2=O)c(Cl)c1 | – | – | – | – | – | – | – | ED50 [9]: 5.7 mg/kg |
| NC(=O)N1c2ccccc2C=Cc2ccccc21 [CARBAMAZEPINE] | – | – | – | – | – | – | 30 mg/kg | MTC [10]: 100 mg/kg; minimal effective dose [11]: 300 mg/kg; MTC [12]: 300 mg/kg; minimal effective dose [8]: 100 mg/kg; minimal effective dose [13]: 100 mg/kg |
| CCC1(C)CC(=O)NC1=O (stereo not given) [ETHOSUXIMIDE] | Non-toxic | Non-toxic | inactive | – | – | inactive | – | minimal effective dose [11]: 300 mg/kg; minimal effective dose [13]: 100 mg/kg |
| O=C(CN1C(=O)c2ccccc2C1=O)N1CCN(c2cccc(Cl)c2)CC1 | Non-toxic | Non-toxic | inactive | inactive | inactive | inactive | – | – |
| O=C(CN1C(=O)C2CCCCC2C1=O)N1CCOCC1 (stereo not given) | – | Non-toxic | inactive | inactive | – | inactive | – | MTC [10]: 300 mg/kg; minimal effective dose [11]: 300 mg/kg |
| O=C1CC2(CCc3ccccc3C2)C(=O)N1CN1CCN(c2cccc(C(F)(F)F)c2)CC1 (stereo not given) | – | – | – | – | – | – | – | ED50 [9]: 9 mg/kg |
| O=C(CN1C(=O)c2ccccc2C1=O)N1CCN(c2cccc(C(F)(F)F)c2)CC1 | Non-toxic | Non-toxic | inactive | inactive | inactive | – | – | minimal effective dose [8]: 100 mg/kg |
| O=C(CN1C(=O)C2CCCCC2C1=O)N1CCN(c2cccc(C(F)(F)F)c2)CC1 (stereo not given) | Non-toxic | Non-toxic | – | inactive | inactive | inactive | 100 mg/kg | – |
| O=C(CN1C(=O)C2CCCCC2C1=O)N1CCN(Cc2ccccc2)CC1 (stereo not given) | – | Non-toxic | inactive | inactive | inactive | inactive | – | MTC [10]: 300 mg/kg |
| O=C(CN1C(=O)c2ccccc2C1=O)N1CCN(CCO)CC1 | Non-toxic | Non-toxic | inactive | inactive | inactive | inactive | – | – |
| O=C(CN1C(=O)c2ccccc2C1=O)N1CCN(c2ccccc2F)CC1 | Non-toxic | Non-toxic | – | – | inactive | inactive | 300 mg/kg | minimal effective dose [13]: 300 mg/kg |
| O=C(CN1C(=O)C2C3C=CC(C3)C2C1=O)N1CCN(c2ccc(F)cc2)CC1 (stereo not given) | – | – | – | inactive | inactive | – | 100 mg/kg | MTC [10]: 300 mg/kg; Activity [14]: Toxic; minimal effective dose [8]: 100 mg/kg |
| O=C(CN1C(=O)c2ccccc2C1=O)N1CCN(c2ccc(Cl)cc2)CC1 | Non-toxic | Non-toxic | – | inactive | inactive | – | 100 mg/kg | Activity [15]: Non-toxic; Activity [16]: 50%; Activity [17]: 0%; Activity [18]: 0%; minimal effective dose [8]: 100 mg/kg; Activity [19]: 0%; Activity [20]: 0% |
| O=C(CN1C(=O)c2ccccc2C1=O)N1CCN(Cc2ccccc2)CC1 | Non-toxic | Non-toxic | inactive | inactive | inactive | inactive | – | – |
| O=C1NC(=O)C(c2ccccc2)(c2ccccc2)N1 [PHENYTOIN] | – | – | – | inactive | inactive | – | 30 mg/kg | Activity [15]: Non-toxic; MTC [10]: 100 mg/kg; Activity [16]: 75%; Activity [17]: 75%; Activity [18]: 100%; MTC [12]: 100 mg/kg; minimal effective dose [8]: 30 mg/kg; Activity [19]: 75%; Activity [20]: 25% |
| O=C(CN1C(=O)c2ccccc2C1=O)N1CCN(c2ccccc2Cl)CC1 | Non-toxic | Non-toxic | – | inactive | inactive | inactive | 100 mg/kg | – |
| O=C(CN1C(=O)C2CCCCC2C1=O)N1CCN(c2ccccc2)CC1 (stereo not given) | Non-toxic | Non-toxic | – | inactive | inactive | inactive | 300 mg/kg | – |
| O=C(CN1C(=O)c2ccccc2C1=O)N1CCN(c2ccc(F)cc2)CC1 | – | – | – | – | – | – | 30 mg/kg | Activity [15]: Non-toxic; MTC [10]: 300 mg/kg; Activity [16]: 100%; minimal effective dose [11]: 300 mg/kg; Activity [17]: 100%; Activity [18]: 50%; MTC [12]: 300 mg/kg; minimal effective dose [8]: 100 mg/kg; Activity [19]: 50%; minimal effective dose [13]: 300 mg/kg; Activity [20]: 25% |
| O=C(CN1C(=O)C2C3C=CC(C3)C2C1=O)N1CCN(c2cccc(Cl)c2)CC1 (stereo not given) | Non-toxic | Non-toxic | inactive | inactive | inactive | inactive | – | – |
| O=C(CN1C(=O)C2C3C=CC(C3)C2C1=O)N1CCN(Cc2ccccc2)CC1 (stereo not given) | Non-toxic | Non-toxic | inactive | inactive | inactive | inactive | – | – |
| O=C(CN1C(=O)C2C3C=CC(C3)C2C1=O)N1CCN(c2ccccc2F)CC1 (stereo not given) | Non-toxic | Non-toxic | inactive | inactive | inactive | inactive | – | – |
